Source: ChEMBL document CHEMBL4765333, “Novel NO-releasing scopoletin derivatives induce cell death via mitochondrial apoptosis pathway and cell cycle arrest” (Eur J Med Chem, 2020)
Calls of active or inactive are those of the source. No cut-off for these calls is given here.

Assays:
[1] = tested on: MDA-MB-231; assay: Induction of mitochondrial membrane potential depolarization in human MDA-MB-231 cells assessed as proportion of cells with hyperpolarized MMP at 1.5 uM incubated for 18 hrs by JC-1 staining based flow cytometry (reference value: 98.4%); type: functional
[2] = tested on: MDA-MB-231; assay: Induction of cell cycle arrest in human MDA-MB-231 cells assessed as accumulation at G0/G1 phase at 1 uM measured after 24 hrs by propidium iodide staining based flow cytometric method (reference value: 45.71%); type: functional
[3] = tested on: MDA-MB-231; assay: Induction of apoptosis in human MDA-MB-231 cells assessed as early apoptotic cells at 1.5 uM after 24 hrs by Annexin V/propidium iodide based flow cytometric analysis (reference value: 0.94%); type: functional
Outline: (§1)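 MDA-MB-231 cells (2×10^5/well) attached 24 h, then treated 24 h with 1, 1.5, 2 or 3 µM, DMSO as control. Cells harvested, PBS-washed, resuspended in binding buffer, stained with Annexin V and PI for 30 min at 37°C in the dark, and analysed by flow cytometry for quadrant percentages; three experiments.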

[4] = Induction of intracellular reactive oxygen species generation in human MDA-MB-231 cells assessed as proportion of FL1-H positive cells at 1.5 uM measured after 24 hrs by DCFH-DA staining based flow cytometry analysis (reference value: 47.8%); type: functional, MDA-MB-23
[5] = tested on: MDA-MB-231; assay: Induction of apoptosis in human MDA-MB-231 cells assessed as up-regulation of Bad expression at 1.5 to 6 uM measured after 8 hrs by Western blot analysis; type: functional, cell-based; settings: dose 1.5-6 µM
Outline: (§2)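 MDA-MB-231 cells (8×10^5 per 60 mm dish) attached 24 h, then exposed 8 h to 1.5, 3 or 6 µM, DMSO as control. Lysates quantified by BCA; 30 µg protein run on 4–20% SDS-PAGE, transferred to PVDF, probed for Bcl-2, Bax, Bad, cleaved caspase-9, cleaved caspase-3 and PARP, with ECL detection. Densitometric relative levels; three experiments.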

[6] = Antiproliferative activity against human MDA-MB-231 cells assessed as inhibition of cell proliferation rate at 4 uM measured after 48 hrs by MTT assay; type: functional; settings: MDA-MB-23
Outline: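 MDA-MB-231 cells in DMEM with 10% FBS, ~5,000 cells/well, 24 h attachment, then compound for 48 h at 37°C, 5% CO2. MTT 0.5 mg/ml final for 4 h, DMSO solubilization, absorbance 570 nm; inhibition relative to untreated cells; experiments done three times.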

[7] = tested on: MDA-MB-231; assay: Induction of cell cycle arrest in human MDA-MB-231 cells assessed as accumulation at G2/M phase at 1 uM measured after 24 hrs by propidium iodide staining based flow cytometric method (reference value: 18.55%); type: functional
[8] = tested on: MDA-MB-231; assay: Induction of apoptosis in human MDA-MB-231 cells assessed as increase in cleaved caspase-3 protein expression incubated for 8 hrs by Western blot analysis; type: functional, cell-based; settings: dose 1.5-6 µM; outline: as §2
[9] = tested on: MDA-MB-231; assay: Induction of mitochondrial membrane potential depolarization in human MDA-MB-231 cells assessed as proportion of cells with depolarized MMP at 1 uM incubated for 18 hrs by JC-1 staining based flow cytometry (reference value: 0.72%); type: functional
[10] = tested on: MDA-MB-231; assay: Antiproliferative activity in human MDA-MB-231 cells assessed as inhibition of cell viability at 1.5 to 3 uM pretreated with 20 uM apoptosis inhibitor, Z-VAD-FMK followed by addition of compound and measured after 48 hrs by MTT assay; type: functional, cell-based; settings: dose 1.5-3 µM
Outline: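 MDA-MB-231 cells pretreated 1 h with necrostatin-1 (10 µM) or Z-VAD-FMK (20 µM), then exposed to compound at 1.5, 2 and 3 µM for another 48 h. Inhibition rates by MTT; inhibitors alone also tested 48 h for viability. Mean ± SD, n = 3.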

[11] = tested on: MDA-MB-231; assay: Induction of reactive oxygen species production in human MDA-MB-231 cells at 2 uM preincubated with ROS scavenger, NAC for 2 hrs followed by incubation with compound for 24 hrs by DCFH-DA staining based flow cytometry analysis relative to control; type: functional
Outline: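 MDA-MB-231 seeded at 2×10^5 cells/well, grown 24 h, pretreated with NAC (2.5 mM) for 2 h, then given 2 µM compound for 24 h. Cells loaded with DCFH-DA 30 min at 37°C in the dark, washed in PBS, resuspended in serum-free medium and read by flow cytometry; three independent experiments.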

[12] = tested on: MDA-MB-231; assay: Induction of mitochondrial membrane potential depolarization in human MDA-MB-231 cells assessed as proportion of cells with hyperpolarized MMP at 1 uM incubated for 18 hrs by JC-1 staining based flow cytometry (reference value: 98.4%); type: functional
[13] = Prodrug release in human MDA-MB-231 cells assessed as increase in intracellular NO level at 1 to 10 uM measured after 2.5 hrs by DAF-FM DA reagent based scanning electron microscopy; type: ADME, cell-based; settings: mda-mb-231, 2.5 h, in the assay text read “laser scanning confocal microscopy” for “scanning electron microscopy”, dose 1-10 µM
Outline: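 After 24 h growth at 5×10^4 cells/well, MDA-MB-231 cells loaded with DAF-FM DA (5 µM) 30 min at 37°C, 5% CO2, PBS-washed, then incubated 2.5 h with compound at 1 or 10 µM (scopoletin at 10 µM). NO fluorescence imaged by laser scanning confocal microscopy.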

[14] = tested on: MDA-MB-231; assay: Antiproliferative activity against human MDA-MB-231 cells assessed as inhibition of cell proliferation rate at 4 uM pretreated with 40 uM NO scavenger, hemoglobin for 2 hrs followed by addition of compound and measured after 48 hrs by MTT assay; type: functional
Outline: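 MDA-MB-231 cells pretreated 2 h with the NO scavenger hemoglobin (2.5, 5, 10, 20, 40 µM), then given compound at 4 µM for a further 48 h. Inhibition rate read by MTT assay; mean ± SD, n = 3.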

[15] = tested on: MDA-MB-231; assay: Induction of cell cycle arrest in human MDA-MB-231 cells assessed as accumulation at S phase at 1.5 uM measured after 24 hrs by propidium iodide staining based flow cytometric method (reference value: 36.25%); type: functional
[16] = tested on: MDA-MB-231; assay: Induction of cell cycle arrest in human MDA-MB-231 cells assessed as accumulation at G2/M phase at 2 uM measured after 24 hrs by propidium iodide staining based flow cytometric method (reference value: 18.55%); type: functional
[17] = tested on: MDA-MB-231; assay: Induction of mitochondrial membrane potential depolarization in human MDA-MB-231 cells assessed as proportion of cells with depolarized MMP at 1.5 uM incubated for 18 hrs by JC-1 staining based flow cytometry (reference value: 0.72%); type: functional
[18] = tested on: MDA-MB-231; assay: Induction of apoptosis in human MDA-MB-231 cells assessed as necrotic cells at 2 uM after 24 hrs by Annexin V/propidium iodide based flow cytometric analysis (reference value: 0.019%); type: functional; outline: as §1
[19] = tested on: MDA-MB-231; assay: Induction of apoptosis in human MDA-MB-231 cells assessed as early apoptotic cells at 1 uM after 24 hrs by Annexin V/propidium iodide based flow cytometric analysis (reference value: 0.94%); type: functional; outline: as §1
[20] = tested on: MDA-MB-231; assay: Induction of apoptosis in human MDA-MB-231 cells assessed as viable cells at 1 uM after 24 hrs by Annexin V/propidium iodide based flow cytometric analysis (reference value: 99%); type: functional; settings: read-out: Activity; outline: as §1

## COc1cc2cc(N)c(=O)oc2cc1OCCCOc1no[n+]([O-])c1S(=O)(=O)c1ccccc1
[1]
  Activity: 81.4%
[2]
  Activity: 43.06%
[3]
  Activity: 10.8%
[4]
  Activity: 82.7%
[5]
  Activity: Active
[6]
  inhibition at 4 µM: 91.2%
[7]
  Activity: 24.58%
[8]
  Activity: Dose-dependent effect
[9]
  Activity: 5.4%
[10]
  Activity: inactive
[11]
  fold change (FC): 1.09
[12]
  Activity: 93.2%
[13]
  Drug metabolism: Metabolite_Detected
[14]
  inhibition at 4 µM: 39.5%
[15]
  Activity: 22.92%
[16]
  Activity: 40.29%
[17]
  Activity: 17.7%
[18]
  Activity: 0.2%
[19]
  Activity: 3.75%
[20]
  viability at 1 µM: 87.9%
